The record followed here is ChEMBL document CHEMBL4414551, “Design, Synthesis, and Biological Evaluation of Substituted 4,6-Dihydrospiro[[1,2,3]triazolo[4,5-b]pyridine-7,3'-indoline]-2',5(3H)-dione Analogues as Potent NS4B Inhibitors for the Treatment of Dengue Virus Infection” (J Med Chem, 2019).

Bounds are passed on as bounds.

One series deals with dengue virus type 2. The series is described as follows: Antiviral activity against Dengue virus 2 NGC infected in human HuH7 replicon cells expressing Renilla luciferase and neomycin-resistance genes assessed as reduction in viral replication incubated for 48 hrs by luciferase reporter replicon-based assay. It counts as functional, organism-based. The note with it: Huh-7, 48 h. Put shortly:
(§1)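 Huh7 cells stably carrying a Renilla luciferase/neomycin-resistance replicon (DENV-1 WestPac, DENV-2 NGC, DENV-3 D3MY05-34640 or DENV-4 D4MY01-22713). Cells seeded at 10k per well and incubated overnight at 37 °C, 5% CO2. Then exposed to 2-fold serial compound dilutions for 48 h, in duplicate. Luciferase read with a live-cell substrate. EC50 from four-parameter logistic fit.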
In general terms: In antiviral work, replicon cells carry a viral genome segment that copies itself.

For a further series, the system named is dengue virus type 4. Kind of series: Antiviral activity against Dengue virus 4 D4MY01-22713 infected in human HuH7 replicon cells expressing Renilla luciferase and neomycin-resistance genes assessed as reduction in viral replication incubated for 48 hrs by luciferase reporter replicon-based assay. Type of series: functional, organism-based. The note with it: D4MY01-22713, Huh-7, 48 h. The essentials: as §1

Series [1] can be described thus: Cytotoxicity in human HuH7 replicon cells infected with Dengue virus 2 NGC assessed as reduction in cell viability incubated for 48 hrs by Cell-titer-Glo reagent based assay. Further details: species or system Huh-7. The essentials:
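Huh7 cells or Huh7 replicon cells plated, then held at 37 °C with 5% CO₂ overnight. Exposed to 2-fold serial compound dilutions for 48 h, in duplicate. Viability read with CellTiter-Glo and normalized to 0.45% DMSO wells set at 100%. CC50 from four-parameter logistic fit.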

Another series concerns dengue virus type 3. Kind of series: Antiviral activity against Dengue virus 3 D3MY05-34640 infected in human HuH7 replicon cells expressing Renilla luciferase and neomycin-resistance genes assessed as reduction in viral replication incubated for 48 hrs by luciferase reporter replicon-based assay. It counts as functional, organism-based. The note with it: D3MY05-34640, Huh-7, 48 h. Put shortly:
as §1

A further series relates to dengue virus type 1. The series is described as follows: Antiviral activity against Dengue virus 1 WestPac infected in human HuH7 replicon cells expressing Renilla luciferase and neomycin-resistance genes assessed as reduction in viral replication incubated for 48 hrs by luciferase reporter replicon-based assay. Type of series: functional, organism-based. The note with it: Huh-7, 48 h. The essentials:
as §1

Broadly, the EC50 is the concentration that produces a half-maximal response. One may read the CC50 as the concentration at which the toxic effect on the cells reaches its halfway point. Take `COCOCCN1C(=O)[C@]2(CC(=O)Nc3c2nnn3[C@@H](C)c2ccc(Cl)cc2)c2cc(Cl)ccc21`: the EC50 in the series with dengue virus type 2 was 92 nM; in the series with dengue virus type 4 it was greater than 5000 nM; in the series on dengue virus type 3, 19 nM; in the series on dengue virus type 1 it was greater than 5000 nM. In addition, the CC50 at 48 h in series [1] was greater than 10000 nM.

Turning to `C[C@@H](c1ccc(Cl)cc1)n1nnc2c1NC(=O)C[C@]21C(=O)N(CC2CC2)c2ccc(Cl)cc21`, the EC50 is 110 nM with dengue virus type 2, greater than 5000 nM with dengue virus type 4, 17 nM in the series on dengue virus type 3 and 3100 nM in the series with dengue virus type 1. In series [1], the 50% cytotoxic concentration (CC50) at 48 h is greater than 10000 nM.

Regarding `COCCCN1C(=O)C[C@]2(C(=O)Nc3ccc(Cl)cc32)c2nnn([C@@H](C)c3ccc(Cl)cc3)c21`, the half-maximal effective concentration (EC50) is 8700 nM in the series on dengue virus type 2, greater than 10000 nM with dengue virus type 4, 910 nM with dengue virus type 3 and greater than 10000 nM with dengue virus type 1. Further, the half-maximal cytotoxic concentration (CC50) at 48 h in series [1] was greater than 10000 nM.

Consider `Cc1ccc(CN2C(=O)[C@]3(CC(=O)Nc4c3nnn4[C@@H](C)c3ccc(Cl)cc3)c3cc(Cl)ccc32)cn1`, for which the EC50 with dengue virus type 2 was 150 nM; in the series on dengue virus type 4, greater than 5000 nM; with dengue virus type 3, 11 nM; in the series with dengue virus type 1 it was greater than 5000 nM. Also, the cytotoxic concentration (CC50) at 48 h in series [1] is greater than 10000 nM.

Take `CC#CCN1C(=O)[C@]2(CC(=O)Nc3c2nnn3[C@@H](C)c2ccc(Cl)cc2)c2cc(Cl)ccc21`: the concentration for a half-maximal effect (EC50) in the series with dengue virus type 2 was 63 nM; with dengue virus type 4, greater than 5000 nM; in the series with dengue virus type 3, 20 nM; in the series with dengue virus type 1, greater than 5000 nM. The CC50 at 48 h in series [1] was greater than 10000 nM.

As for `C[C@@H](c1ccc(Cl)cc1)n1nnc2c1NC(=O)C[C@]21C(=O)N(Cc2ccncc2)c2ccc(Cl)cc21`, the concentration giving a half-maximal response (EC50) with dengue virus type 2 was 72 nM; with dengue virus type 4 it was greater than 5000 nM; in the series with dengue virus type 3, 25 nM; in the series with dengue virus type 1, greater than 5000 nM. Besides, the 50% cytotoxic concentration (CC50) at 48 h in series [1] is greater than 10000 nM.

Consider `COc1cccc(CN2C(=O)[C@]3(CC(=O)Nc4c3nnn4[C@@H](C)c3ccc(Cl)cc3)c3cc(Cl)ccc32)c1`, for which the EC50 with dengue virus type 2 is 830 nM; in the series on dengue virus type 4, 6200 nM; in the series with dengue virus type 3, 87 nM; in the series with dengue virus type 1 it was 2600 nM. For the same compound, the cytotoxic concentration (CC50) at 48 h in series [1] was greater than 10000 nM.

For `C[C@@H](c1ccc(Cl)cc1)n1nnc2c1NC(=O)C[C@]21C(=O)N(CCCN(C)C)c2ccc(Cl)cc21`, the EC50 with dengue virus type 2 was 25 nM; in the series with dengue virus type 4, greater than 5000 nM; in the series on dengue virus type 3, 1 nM; in the series on dengue virus type 1, greater than 5000 nM. In series [1], the half-maximal cytotoxic concentration (CC50) at 48 h is greater than 10000 nM.

`C[C@@H](c1ccc(Cl)cc1)n1nnc2c1NC(=O)C[C@]21C(=O)N(CCCBr)c2ccc(Cl)cc21`: the EC50 with dengue virus type 2 is 250 nM; in the series on dengue virus type 4 it was 3200 nM; in the series on dengue virus type 3 it was 76 nM; in the series with dengue virus type 1, 2400 nM. Also, in series [1], the CC50 at 48 h was greater than 10000 nM.

For `C[C@@H](c1ccc(Cl)cc1)n1nnc2c1NC(=O)C[C@]21C(=O)Nc2ccc(Cl)cc21`, the EC50 with dengue virus type 2 was 39 nM; in the series with dengue virus type 4, greater than 5000 nM; with dengue virus type 3 it was 10 nM; in the series with dengue virus type 1, greater than 5000 nM. Moreover, the half-maximal cytotoxic concentration (CC50) at 48 h in series [1] was greater than 10000 nM.

For the compound `C[C@@H](c1ccc(Cl)cc1)n1nnc2c1NC(=O)C[C@]21C(=O)N(CCF)c2ccc(Cl)cc21`, the EC50 in the series with dengue virus type 2 was 38 nM; with dengue virus type 4 it was greater than 5000 nM; with dengue virus type 3, 9 nM; with dengue virus type 1, greater than 5000 nM. Besides, the half-maximal cytotoxic concentration (CC50) at 48 h in series [1] is greater than 10000 nM.

With `C[C@@H](c1ccc(Cl)cc1)n1nnc2c1NC(=O)C[C@]21C(=O)N(C)c2ccc(Cl)cc21`, the EC50 in the series with dengue virus type 2 is 19 nM; in the series on dengue virus type 4, greater than 5000 nM; in the series with dengue virus type 3, 4 nM; in the series on dengue virus type 1 it was greater than 5000 nM. For the same compound, the 50% cytotoxic concentration (CC50) at 48 h in series [1] is greater than 10000 nM.

Take `C[C@@H](c1ccc(Cl)cc1)n1nnc2c1N(C)C(=O)C(C)(C)[C@]21C(=O)N(C)c2ccc(Cl)cc21`: the EC50 with dengue virus type 2, with dengue virus type 4, with dengue virus type 3 and with dengue virus type 1 was greater than 5000 nM in each case. Moreover, the CC50 at 48 h in series [1] is greater than 10000 nM.

As for `C[C@@H](c1ccc(Cl)cc1)n1nnc2c1NC(=O)C[C@]21C(=O)N(CCN2CCCCC2)c2ccc(Cl)cc21`, the EC50 is 74 nM in the series with dengue virus type 2, greater than 5000 nM in the series with dengue virus type 4, 5 nM in the series on dengue virus type 3 and greater than 5000 nM with dengue virus type 1. In series [1], the cytotoxic concentration (CC50) at 48 h is greater than 10000 nM.

Consider `C[C@@H](c1ccc(Cl)cc1)n1nnc2c1NC(=O)C[C@]21C(=O)N(CCCCN(C)C)c2ccc(Cl)cc21`, for which the concentration giving a half-maximal response (EC50) is 190 nM with dengue virus type 2, greater than 5000 nM in the series on dengue virus type 4, 38 nM with dengue virus type 3 and greater than 5000 nM in the series on dengue virus type 1. In addition, the CC50 at 48 h in series [1] is greater than 10000 nM.

`C[C@@H](c1ccc(Cl)cc1)n1nnc2c1NC(=O)C[C@]21C(=O)N(Cc2ccccc2)c2ccc(Cl)cc21`: the concentration for a half-maximal effect (EC50) in the series with dengue virus type 2 was 150 nM; with dengue virus type 4, greater than 5000 nM; in the series with dengue virus type 3, 20 nM; with dengue virus type 1, 2000 nM. In addition, the cytotoxic concentration (CC50) at 48 h in series [1] is greater than 10000 nM.

For the compound `CC(C)N1C(=O)C[C@]2(C(=O)Nc3ccc(Cl)cc32)c2nnn([C@@H](C)c3ccc(Cl)cc3)c21`, the EC50 in the series with dengue virus type 2 worked out at 860 nM; in the series with dengue virus type 4 it was 4400 nM; with dengue virus type 3, 310 nM; in the series on dengue virus type 1 it was 2100 nM. Besides, in series [1], the half-maximal cytotoxic concentration (CC50) at 48 h is greater than 10000 nM.

On to `CC(C)CN1C(=O)[C@]2(CC(=O)Nc3c2nnn3[C@@H](C)c2ccc(Cl)cc2)c2cc(Cl)ccc21`, for which the EC50 in the series on dengue virus type 2 is 150 nM; with dengue virus type 4, greater than 5000 nM; in the series on dengue virus type 3, 20 nM; in the series on dengue virus type 1, 1300 nM. The CC50 at 48 h in series [1] is greater than 10000 nM.

On to `C[C@@H](c1ccc(Cl)cc1)n1nnc2c1NC(=O)C[C@]21C(=O)N(CCc2ccccc2)c2ccc(Cl)cc21`, for which the half-maximal effective concentration (EC50) in the series with dengue virus type 2 is 600 nM; with dengue virus type 4, greater than 5000 nM; with dengue virus type 3 it was 190 nM; in the series with dengue virus type 1 it was 1100 nM. In addition, the cytotoxic concentration (CC50) at 48 h in series [1] is greater than 10000 nM.

On to `C[C@@H](c1ccc(Cl)cc1)n1nnc2c1NC(=O)C[C@]21C(=O)N(CCCN2CCOCC2)c2ccc(Cl)cc21`, for which the EC50 in the series on dengue virus type 2 is 76 nM; in the series with dengue virus type 4, greater than 5000 nM; with dengue virus type 3 it was 5 nM; with dengue virus type 1 it was greater than 5000 nM. In series [1], the CC50 at 48 h was greater than 10000 nM.

As to `C=CCN1C(=O)[C@]2(CC(=O)Nc3c2nnn3[C@@H](C)c2ccc(Cl)cc2)c2cc(Cl)ccc21`, the EC50 with dengue virus type 2 was 38 nM; in the series on dengue virus type 4, greater than 5000 nM; with dengue virus type 3, 5 nM; in the series with dengue virus type 1, 2100 nM. In addition, the half-maximal cytotoxic concentration (CC50) at 48 h in series [1] is greater than 10000 nM.

As for `CCCCCCN1C(=O)[C@]2(CC(=O)Nc3c2nnn3[C@@H](C)c2ccc(Cl)cc2)c2cc(Cl)ccc21`, the 50% effective concentration (EC50) in the series on dengue virus type 2 was 810 nM; in the series with dengue virus type 4, greater than 5000 nM; with dengue virus type 3, 140 nM; in the series with dengue virus type 1, 830 nM. The half-maximal cytotoxic concentration (CC50) at 48 h in series [1] is greater than 10000 nM.

Regarding `COc1cc(CN2C(=O)[C@]3(CC(=O)Nc4c3nnn4[C@@H](C)c3ccc(Cl)cc3)c3cc(Cl)ccc32)cc(OC)c1`, the EC50 stood at 3100 nM in the series on dengue virus type 2, 7400 nM with dengue virus type 4, 790 nM in the series with dengue virus type 3 and 3400 nM with dengue virus type 1. For the same compound, the CC50 at 48 h in series [1] was greater than 10000 nM.

With `COCCCN1C(=O)[C@]2(CC(=O)Nc3c2nnn3[C@@H](C)c2ccc(Cl)cc2)c2cc(Cl)ccc21`, the EC50 in the series with dengue virus type 2 is 40 nM; with dengue virus type 4, greater than 5000 nM; with dengue virus type 3 it was 9 nM; in the series on dengue virus type 1 it was greater than 5000 nM. Besides, the CC50 at 48 h in series [1] was greater than 10000 nM.
